Experimental findings from the RNAGym collection of RNA variant scans (doi:10.1126/science.aae0568) are described below.

Sequences and labels used below:
B1: tRNA (parent)
chain: GUUCCGUUGGCGUAAUGGUAACGCGUCUCCCUCCUAAGGAGAAGACUGCGGGUUCGAGUCCCGUACGGAACG

This sample holds only a part of the variants without activity.

In this data set the parent is B1. The experiment in a line: yeast fitness relative to wild type (ratio to wild type); higher = fitter; tRNA-Arg(CCU), competitive growth, 37 C, YPD. The gist of the method:
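Genotype frequency changes were the basis for Darwinian fitness relative to wild type. The frequencies came from 100-nucleotide paired-end sequencing of gene amplicons from the start population and each end population of pooled yeast strains with tRNA-Arg(CCU) gene variants at the native locus. Competition ran in YPD at 37°C for 24 hours in six replicates, genotypes needed ≥ 100 starting reads, and estimates < 0.5 were set to 0.5.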
Turning to GUUCCGUUGGCGUGAUGGUACCGCGUCUCCCUCCAAAGGAGAGGACUGCGGGUUCGAGUCCCGUACGGAACG [A14G A21C U35A A43G], the yeast fitness is ≤ 0.5.
On to GUUCCGUUGGCGUGAUGGUAACGCGUCUCCCUCCUAAGGAGUAGCCUGCGGGUUCGAGACCCGUACGGAACG [A14G A42U A45C U59A], for which the yeast fitness is ≤ 0.5.
For GUUCCGUUGGCGUGAUGGUAACGCGUCUCCCUCCUAAGGAGAAGACUGCGGGUUCGAGUCCCGUACGGUACG [A14G A69U] the value was 0.921; for GUUCCGUUGGCGUGAUGGUAACGCGUCUCCCUCCUAAGGAGAAGACUGCGGGUUCGAGUCCCGUACGGGACG [A14G A69G], 0.821.
For the variant GUUCCGUUGGCGUGAUGGUAAGGCGUCUCCCUCCUAAGGAGAAGACUGCGGGUUCGAGUCCCGAACGGAACG [A14G C22G U64A], the yeast fitness was ≤ 0.5.
To GUUCCGUUGGCGUGAUGGUAACGCGUCUCCCUCCUAAGGAGACGGCUGCAGGUUCGAGUCCCGUACGGAACG [A14G A43C A45G G50A] belongs ≤ 0.5; to GUUCCGUUGGCGUGAUGGUAAGGCGUCUCCCUCCAAAGGAGAAGACUGCGGGUUCGAGUCCCGUACGGAACG [A14G C22G U35A], 0.61.
Regarding GUUCCGUUGGCGUGAUGGUAACGCGUCUCCCUCCUAAGGCGAAGACUGCGGGUUCGAGUCCGGUAUGGAACG [A14G A40C C62G C66U], the yeast fitness is ≤ 0.5.
Turning to GUUCCGUUGGCGUGAUGGUAACGCGUCUCCCUCCUACGGAGAAGACUGCGGGUUCGAGUCCCGUGCGGAACG [A14G A37C A65G], the yeast fitness was determined as 0.659.
Take GUUCCGUUGGCGUGAUGGUAACGUGUCUCCCUCCUAAGGAGAAGACUGCGGGUUCGGGUCCCGUACGGAACG [A14G C24U A57G]: the yeast fitness came to 0.639.
For GUUCCGUUGGCGUGAUGGUAUCGCGUCUCACUCCUUAGGAGAAGACUGCGGGUUCGAGUUCCGUACGGCACG [A14G A21U C30A A36U C60U A69C] the value was ≤ 0.5.
To GUUCCGUUGGCGUGAUGGUAACGCGUCUCCCUCCUAAGGAGAUGACUGCGGGUUCGAGUCCCGUACGGAACG [A14G A43U] belongs 0.803; to GUUCCGUUGGCGUGAUGGUAACGCGUCUCCCUCCUAAGGAGACGACUGCGGGUUCGAGUCCCGUACGGAACG [A14G A43C], 0.823; to GUUCCGUUGGCGUGAUGGUAACGCGUCUCCCUCCUAAGGAGUAGACUGCGGGUUCGAGUCCCGUACGGAACG [A14G A42U], 0.873.
For GUUCCGUUGGCGUGAUGGUAACGAGUCUCCUUCCUAAGGUGAAGACUGCGGGUUCGAGUCCCGUACGGAGCG [A14G C24A C31U A40U A70G] the value was 0.571; for GUUCCGUUGGCGUGAUGGUAUCGCGUCUCCCUCCUAAGGAGAAGACUGCGGGUUCCAGUCCCGUACGCAACG [A14G A21U G56C G68C], 0.637; for GUUCCGUUGGCGUGAUGGUAAUGGGUCUCCCUCCUAAGGAGCAGACUGCGGGUUCGGGUCCCGUACGGAACG [A14G C22U C24G A42C A57G], ≤ 0.5.
Consider GUUCCGUUGGCGUGAUGGUAACGUGUCUCCCUCCUAAGGAGAAGACUCCGGGUUCGAGUCCCGUAAGGAACG [A14G C24U G48C C66A], for which the yeast fitness was ≤ 0.5.
To GUUCCGUUGGCGUGAUGGUAACGGGUCUCCUUCCUAAGGAGAAGACUGCGGGUUAGAGUCCCGUACGGAACG [A14G C24G C31U C55A] belongs 0.552; to GUUCCGUUGGCGUGAUGGUAACGCGUCUCCCUCCUACGGAGAAGACUGCGGGUUCGAGUCCCGUACGGACCG [A14G A37C A70C], 0.624; to GUUCCGUUGGCGUGAUGGUAACGGGUCUCCCUCCUAAGGAGAAGACUGCGGGUUCGAGUCCCGUACGGAACG [A14G C24G], 0.597.
To GUUCCGUUGGCGUGAUGGUAACGCGUCUCCCUCCUGAGGAGAAGACAGCGGGUUCGAGUCCCGUACGGAACG [A14G A36G U47A] belongs ≤ 0.5; to GUUCCGUUGGCGUGAUGGUAACGGGUCUCCCUCCUAAGGAGAAGACUGCGGAUUCGAGUCCCGUACGGAACG [A14G C24G G52A], ≤ 0.5; to GUUCCGUUGGCGUGAUGGUAACGCGUCUCCCUCCUUCGGAGAAGACUGAGGGGUCGAGUCCCGUACGGAACG [A14G A36U A37C C49A U53G], ≤ 0.5.
For GUUCCGUUGGCGUGAUGGUAACGGGUCUCCCUCCUAAGGAGCAGACUGCGGGUUCGAGUCCCAUACGGAACG [A14G C24G A42C G63A] the value was ≤ 0.5; for GUUCCGUUGGCGUGAUGGUAACGCGUCUCCCUCCUAAGGUGAAGAGUGCCGGUUCGUGUCCCGUACGGAACG [A14G A40U C46G G50C A57U], ≤ 0.5.
Turning to GUUCCGUUGGCGUGAUGGUAACGUGUCUCCCUCCUAAGGAGAAGACUGUGGGUUCGAGUCCCGUACGGAACG [A14G C24U C49U], the yeast fitness is 0.675.
For GUUCCGUUGGCGUGAUGGUAACGCGUCUCCCUCCUAAGGAGAAGACUGCGGGUUCGCGUCCUGUACGGAACG [A14G A57C C62U] the value was ≤ 0.5; for GUUCCGUUGGCGUGAUGGUAACGCGUCUCCCUCCUUAGGAGAAGAGUGCGGGUUCGAGUCCAGUACGGCACG [A14G A36U C46G C62A A69C], ≤ 0.5; for GUUCCGUUGGCGUGAUGGUAAUGCGUCUCCCUCCUAAGGAGAAGUCUGCGGGUUCGAGUCCCGUACGGAACG [A14G C22U A45U], 0.626.
To GUUCCGUUGGCGUGAUGGUAGCGCGUCUCCCUCCUAAGGAGAAGACUGCGGGUUCGAGUCCCGUACAGAACG [A14G A21G G67A] belongs 0.63; to GUUCCGUUGGCGUGAUGGUAACGCGUCUCCCUCCUACGGAGAAGACUGCGGGUUCGAGUCCCGUACGGAACG [A14G A37C], 0.73.
To GUUCCGUUGGCGUGAUGGUAACGCGUCUCCCUCCUAAGGAGAAGACUGCGGGUUCGAGUCCCGUACGGUCCG [A14G A69U A70C] belongs 0.726; to GUUCCGUUGGCGUGAUGGUAUCGCGUCUCCCUCCUAAGGAGAAGACUGCGGGUUCGAGUCCGGUACGGAACG [A14G A21U C62G], ≤ 0.5.
Consider GUUCCGUUGGCGUGAUGGUAACGGGUCUCCUUCCUAAGGAGAAGACUGCGGGUUCGAGUCCCGUAGGGAACG [A14G C24G C31U C66G], for which the yeast fitness was ≤ 0.5.
As for GUUCCGUUGGCGUGAUGGUAACGGGUCUCCCUCCUAAGGAGAAGACUGCAGGUUGGAGUCCCGUACGGAACG [A14G C24G G50A C55G], the yeast fitness was ≤ 0.5.
To GUUCCGUUGGCGUGAUGGUAACGCGUCUCCCUCCUAAGGAGACGACUGCGGCUUCGAGUCCCGUACGGAACG [A14G A43C G52C] belongs ≤ 0.5.
